Experimental data from ChEMBL document CHEMBL1153453, “Schiff bases of 3-formylchromone as thymidine phosphorylase inhibitors” (Bioorg Med Chem, 2009).

target: Thymidine phosphorylase (Escherichia coli K-12, UniProt P07650); test: Inhibition of Escherichia coli thymidine phosphorylase; conditions: not given
Outline: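 E. coli thymidine phosphorylase, 0.05 or 0.002 U, in potassium phosphate buffer pH 7.4, preincubated with test compound 10 min at 25 °C. A 290 nm pre-read was then taken, substrate added (1.5 mM stock), and absorbance at 290 nm read after 10, 20 and 30 min. Increasing compound concentrations were tested in triplicate. IC50 was calculated from the inhibition data.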

Sequence of Thymidine phosphorylase (P07650 whole entry): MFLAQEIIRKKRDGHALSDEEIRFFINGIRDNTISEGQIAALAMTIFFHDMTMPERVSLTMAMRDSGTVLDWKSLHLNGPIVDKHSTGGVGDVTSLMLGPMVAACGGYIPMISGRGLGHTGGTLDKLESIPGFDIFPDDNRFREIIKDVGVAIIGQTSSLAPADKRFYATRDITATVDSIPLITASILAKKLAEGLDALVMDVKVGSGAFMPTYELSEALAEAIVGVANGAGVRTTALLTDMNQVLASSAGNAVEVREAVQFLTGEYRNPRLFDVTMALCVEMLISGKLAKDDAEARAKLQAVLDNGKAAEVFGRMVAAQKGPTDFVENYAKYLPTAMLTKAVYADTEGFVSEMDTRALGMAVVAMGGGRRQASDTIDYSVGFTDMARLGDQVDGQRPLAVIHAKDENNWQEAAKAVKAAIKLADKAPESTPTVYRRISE

SMILES | IC50
CC(C)(C)NC(NC(C)(C)C)c1coc2ccccc2c1=O | Not Active
O=C(O)c1ccccc1/N=C/c1coc2ccccc2c1=O | Not Active
COc1cc([N+](=O)[O-])ccc1/N=C/c1coc2ccccc2c1=O | Not Active

The remaining lines, values ahead:

IC50 | SMILES
Not Active | O=c1c(/C=N/c2ccncc2)coc2ccccc12
Not Active | Cc1ccc(/N=C/c2coc3ccccc3c2=O)cc1
Not Active | O=c1c(/C=N/c2cccnc2)coc2ccccc12
Not Active | COc1cccc(/N=C/c2coc3ccccc3c2=O)c1
Not Active | Cc1cccc(C)c1/N=C/c1coc2ccccc2c1=O

same assay, conditions: read-out: IC50

SMILES | IC50 [µM]
O=c1c(/C=N/CC/N=C/c2coc3ccccc3c2=O)coc2ccccc12 | 150
O=c1c(/C=N/C(CO)Cc2ccccc2)coc2ccccc12 (configuration not stated) | 473
O=c1c(/C=N/c2ccc(Cl)cc2Cl)coc2ccccc12 | 40.3
O=C(c1ccccc1)c1cc(Cl)ccc1/N=C/c1coc2ccccc2c1=O | 75.9
Cc1cccc([N+](=O)[O-])c1/N=C/c1coc2ccccc2c1=O | 480
CCC(=O)N/N=C/c1coc2ccccc2c1=O | 146

More lines, now with the values ahead:

IC50 [µM] | SMILES
340 | O=c1c(/C=N/c2ncccc2O)coc2ccccc12
67.3 | Cc1cccc(/N=C/c2coc3ccccc3c2=O)c1
19.8 | COc1cc(/N=C/c2coc3ccccc3c2=O)ccc1C
